Publication PMC3960632 (British Journal of Cancer, 2014)

Legend:
recombinant AKR1C1-4 = conditions: ref Hebert et al, 2013; cited from earlier work
primary CLL cells = assay: Primary CLL cell apoptosis; type: cell-based, human; conditions: 24 h; 0.5 mM BEZ, 5 μM MPA, 5.1 μM 4-MDDT; n=4 samples
Summary of the method: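 Patient blood mononuclear cells isolated on Ficoll, with consent and ethical approval. Co-cultured 10:1 on non-CD40L-expressing L-cell fibroblast stroma in 96-well plates. Treated in triplicate for 24 h against solvent control. Viability read by annexin V/propidium iodide staining and flow cytometry; n=4 patient samples ± s.e.m.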

[1] = system: HL-60, K562 and KG1a AML cell lines; assay: Cumulative cell counts / viability of AML cell lines; type: cell-based; conditions: 7 days, 5 μM MPA, 50 μM 4-MDDT
Summary of the method: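 HL60, K562 and KG1a cells kept in RPMI-1640 with L-glutamine, 10% heat-inactivated FBS and penicillin/streptomycin at 37 °C, 5% CO2, passaged every 2 days at 0.25–1.5 × 10^6 cells/ml. Treated 7 days at 1 × 10^4 cells/well or 0.25 × 10^6 cells/ml in flasks, with DMSO/ethanol solvent controls. Cumulative viable counts by manual counting or flow cytometry with viable gates and counting beads. Mean of ≥3 experiments ± s.e.m.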

HL-60 cells = assay: HL-60 differentiation; type: cell-based; conditions: 5 μM MPA, 50 μM 4-MDDT
Summary of the method: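 HL-60 cells grown in RPMI-1640 with 10% heat-inactivated FBS at 37 °C, 5% CO2. Treated 7 days and re-fed and re-treated every 2 days, with solvent controls. At day 7, PE-CD11b staining read by flow cytometry, mean of ≥3 experiments ± s.e.m. Cytospins from 75–100 μl of culture were air-dried, methanol-fixed and Jenner–Giemsa stained for morphology.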

recombinant AKR1C3 = target: T1, recombinant AKR1C3 (Homo sapiens, UniProt P42330); assay: AKR1C-diaphorase; type: biochemical; conditions: freshly prepared solution
T1 sequence (P42330 1-323): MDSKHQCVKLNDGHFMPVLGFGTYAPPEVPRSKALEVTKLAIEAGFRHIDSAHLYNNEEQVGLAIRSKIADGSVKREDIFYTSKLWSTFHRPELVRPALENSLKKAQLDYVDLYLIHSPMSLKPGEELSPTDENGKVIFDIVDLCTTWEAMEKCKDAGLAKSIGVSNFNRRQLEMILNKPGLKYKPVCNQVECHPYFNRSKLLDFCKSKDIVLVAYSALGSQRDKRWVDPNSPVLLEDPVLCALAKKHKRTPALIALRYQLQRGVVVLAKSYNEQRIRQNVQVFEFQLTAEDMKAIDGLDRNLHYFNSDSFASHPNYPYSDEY

[2] = Stability of the DMSO solution; type: physicochemical; conditions: solution in DMSO

O=C(O)c1cccc(S(=O)(=O)N2CCc3ccccc3C2)c1 [A1, 3-(3,4-dihydro-1H-isoquinoline-2-sulphonyl)-benzoic acid]
AKR1C3 selectivity in the CRT screen (recombinant AKR1C1-4): AKR1C3-selective inhibitors

O=C(N1CCOCC1)N1CCN(c2ccc(Cl)cc2)CC1 [A9, [4-(4-chloro-phenyl)-piperazin-1-yl]-morpholin-4-yl-methanone]
AKR1C3 selectivity in the CRT screen (recombinant AKR1C1-4): AKR1C3-selective inhibitors

CC(C)(Oc1ccc(CCNC(=O)c2ccc(Cl)cc2)cc1)C(=O)O [BEZ, bezafibrate]
apoptosis of CLL cells, single agent (primary CLL cells): neither BEZ nor MPA as single agents markedly increased apoptosis

CC(=O)O[C@]1(C(C)=O)CC[C@H]2[C@@H]3C[C@H](C)C4=CC(=O)CC[C@]4(C)[C@H]3CC[C@@]21C [MPA, medroxyprogesterone acetate]
AML cell killing when combined with BEZ ([1]; with 0.5 mM BEZ, NCI compounds at 10 times the IC50, 10 μM A1/A6/A9): greatly enhanced AML cell killing | anti-proliferative effect, agent alone ([1]; NCI compounds at 10 times the IC50): moderate but statistically anti-proliferative effect | HL-60 cell differentiation in response to ATRA (HL-60 cells; day 7, with 10 nM ATRA): promoted the differentiation of HL-60 cells | HL-60 cell differentiation (CD11b, phenotypic changes) combined with BEZ (HL-60 cells; day 7, with 0.5 mM BEZ): strongly promoted HL-60 cell differentiation | apoptosis of CLL cells, single agent (primary CLL cells): neither BEZ nor MPA as single agents markedly increased apoptosis

CN(C)[C@@H]1C(O)=C(C(N)=O)C(=O)[C@@]2(O)C(O)=C3C(=O)c4c(O)cccc4[C@@](C)(O)[C@H]3C[C@@H]12 [tetracycline]
AKR1C3-inhibitory activity (recombinant AKR1C3): no AKR1C3-inhibitory activity | chemical stability [2]: rapid conversion of the dissolved tetracycline to an unknown breakdown product
